This is an account of results in ChEMBL document CHEMBL1811853, “Design and evaluation of 3-aminopyrazolopyridinone kinase inhibitors inspired by the natural product indirubin” (Bioorg Med Chem, 2011).

In data set [1] the target is T1, Serine/threonine-protein kinase D2 (Homo sapiens) (UniProt Q9BZL6).
T1 sequence (whole entry): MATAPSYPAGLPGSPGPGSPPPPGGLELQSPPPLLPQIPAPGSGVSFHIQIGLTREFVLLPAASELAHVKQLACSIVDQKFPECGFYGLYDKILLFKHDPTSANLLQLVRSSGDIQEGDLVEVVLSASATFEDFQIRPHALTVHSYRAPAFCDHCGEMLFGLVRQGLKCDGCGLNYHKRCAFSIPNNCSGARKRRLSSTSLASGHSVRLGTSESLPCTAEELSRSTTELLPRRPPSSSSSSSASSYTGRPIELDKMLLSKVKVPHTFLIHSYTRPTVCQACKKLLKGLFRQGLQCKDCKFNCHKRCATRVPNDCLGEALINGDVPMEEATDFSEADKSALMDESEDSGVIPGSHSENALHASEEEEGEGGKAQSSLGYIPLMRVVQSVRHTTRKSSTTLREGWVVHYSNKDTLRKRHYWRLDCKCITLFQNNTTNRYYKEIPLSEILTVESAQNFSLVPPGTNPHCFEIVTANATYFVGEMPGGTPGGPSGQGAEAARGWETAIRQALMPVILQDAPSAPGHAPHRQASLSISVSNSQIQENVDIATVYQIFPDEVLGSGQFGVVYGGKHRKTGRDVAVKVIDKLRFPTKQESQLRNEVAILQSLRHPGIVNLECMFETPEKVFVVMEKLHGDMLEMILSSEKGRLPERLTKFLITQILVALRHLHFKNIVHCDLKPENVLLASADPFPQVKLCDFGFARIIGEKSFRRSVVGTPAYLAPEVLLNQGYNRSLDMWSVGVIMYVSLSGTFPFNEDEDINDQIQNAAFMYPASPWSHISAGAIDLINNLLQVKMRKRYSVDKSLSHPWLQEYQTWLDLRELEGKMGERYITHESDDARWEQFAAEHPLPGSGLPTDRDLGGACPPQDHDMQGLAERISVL
Nature of the data set: Inhibition of PKD2 at 30 uM by microfluidic mobility shift assay. The procedure, abridged: (§1)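 Single-concentration screen, singlicate, 30 uM final (diluted from 1 mM DMSO solutions), fluorescently tagged peptide substrate appropriate to each kinase, ATP at apparent Km for each protein. Phosphorylated and unphosphorylated peptides separated electrophoretically; conversion is the phosphorylated peak area over the sum of both peaks. No-inhibitor and no-ATP controls; H89 reference on each plate.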

Data set [2] has as its target Tyrosine-protein kinase ABL1 (Homo sapiens, UniProt P00519). Put plainly: Inhibition of ABL at 30 uM by microfluidic mobility shift assay. An outline of the steps:
as §1

Data set [3] addresses Proto-oncogene tyrosine-protein kinase Src (Homo sapiens, UniProt P12931). Put plainly: Inhibition of SRC at 30 uM by microfluidic mobility shift assay. An outline of the steps:
as §1

Data set [4] in a line: Inhibition of PKA at 30 uM by microfluidic mobility shift assay. An outline of the steps: as §1
The target in data set [5] is Mitogen-activated protein kinase 14 (Homo sapiens, UniProt Q16539). Put plainly: Inhibition of p38alpha at 30 uM by microfluidic mobility shift assay. An outline of the steps: as §1
The target in data set [6] is Ribosomal protein S6 kinase alpha-5 (Homo sapiens) (UniProt O75582). Put plainly: Inhibition of MSK1 at 30 uM by microfluidic mobility shift assay. The procedure, abridged: as §1
A short description of data set [7]: Aqueous solubility of the compound by HPLC analysis. Format: physicochemical. Conditions: water. An outline of the steps: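 Solubility determined by HPLC measurement of the concentration in saturated aqueous solutions of the compounds.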

Structures are written as SMILES. Values after ≈ are worked out from the molar mass of the structure shown.

Sequence of Mitogen-activated protein kinase 14 (Q16539 whole entry): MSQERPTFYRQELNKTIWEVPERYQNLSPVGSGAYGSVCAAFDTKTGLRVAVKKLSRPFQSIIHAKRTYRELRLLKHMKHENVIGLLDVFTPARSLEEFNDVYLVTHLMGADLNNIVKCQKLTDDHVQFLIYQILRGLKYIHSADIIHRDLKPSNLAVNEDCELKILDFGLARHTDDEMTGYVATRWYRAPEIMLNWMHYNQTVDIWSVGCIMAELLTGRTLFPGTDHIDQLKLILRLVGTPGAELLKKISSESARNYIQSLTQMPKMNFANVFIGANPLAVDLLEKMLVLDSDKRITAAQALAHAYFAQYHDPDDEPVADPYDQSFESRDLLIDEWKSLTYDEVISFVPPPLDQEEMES
Sequence of Ribosomal protein S6 kinase alpha-5 (Homo sapiens) (O75582 whole entry, looked up): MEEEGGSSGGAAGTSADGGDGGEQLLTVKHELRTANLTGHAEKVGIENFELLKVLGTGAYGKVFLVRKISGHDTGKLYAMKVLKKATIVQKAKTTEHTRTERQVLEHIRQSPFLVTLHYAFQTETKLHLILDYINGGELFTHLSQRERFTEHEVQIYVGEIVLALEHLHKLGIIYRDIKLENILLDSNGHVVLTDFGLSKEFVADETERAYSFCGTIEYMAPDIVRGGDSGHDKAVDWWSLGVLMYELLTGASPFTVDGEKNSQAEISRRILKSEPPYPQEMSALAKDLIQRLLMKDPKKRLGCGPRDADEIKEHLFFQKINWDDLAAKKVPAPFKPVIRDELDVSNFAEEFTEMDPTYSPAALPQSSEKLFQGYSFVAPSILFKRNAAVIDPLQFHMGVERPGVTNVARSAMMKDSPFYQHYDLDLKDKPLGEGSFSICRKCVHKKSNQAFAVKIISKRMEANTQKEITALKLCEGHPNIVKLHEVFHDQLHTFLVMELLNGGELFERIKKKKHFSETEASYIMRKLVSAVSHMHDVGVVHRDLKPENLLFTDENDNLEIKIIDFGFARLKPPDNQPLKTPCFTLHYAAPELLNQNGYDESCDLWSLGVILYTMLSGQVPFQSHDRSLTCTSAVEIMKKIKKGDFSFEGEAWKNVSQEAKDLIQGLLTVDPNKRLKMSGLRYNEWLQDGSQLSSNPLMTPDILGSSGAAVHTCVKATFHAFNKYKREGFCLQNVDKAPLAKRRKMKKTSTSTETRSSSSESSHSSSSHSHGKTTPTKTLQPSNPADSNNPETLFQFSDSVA
Sequence of Tyrosine-protein kinase ABL1 (P00519 whole entry): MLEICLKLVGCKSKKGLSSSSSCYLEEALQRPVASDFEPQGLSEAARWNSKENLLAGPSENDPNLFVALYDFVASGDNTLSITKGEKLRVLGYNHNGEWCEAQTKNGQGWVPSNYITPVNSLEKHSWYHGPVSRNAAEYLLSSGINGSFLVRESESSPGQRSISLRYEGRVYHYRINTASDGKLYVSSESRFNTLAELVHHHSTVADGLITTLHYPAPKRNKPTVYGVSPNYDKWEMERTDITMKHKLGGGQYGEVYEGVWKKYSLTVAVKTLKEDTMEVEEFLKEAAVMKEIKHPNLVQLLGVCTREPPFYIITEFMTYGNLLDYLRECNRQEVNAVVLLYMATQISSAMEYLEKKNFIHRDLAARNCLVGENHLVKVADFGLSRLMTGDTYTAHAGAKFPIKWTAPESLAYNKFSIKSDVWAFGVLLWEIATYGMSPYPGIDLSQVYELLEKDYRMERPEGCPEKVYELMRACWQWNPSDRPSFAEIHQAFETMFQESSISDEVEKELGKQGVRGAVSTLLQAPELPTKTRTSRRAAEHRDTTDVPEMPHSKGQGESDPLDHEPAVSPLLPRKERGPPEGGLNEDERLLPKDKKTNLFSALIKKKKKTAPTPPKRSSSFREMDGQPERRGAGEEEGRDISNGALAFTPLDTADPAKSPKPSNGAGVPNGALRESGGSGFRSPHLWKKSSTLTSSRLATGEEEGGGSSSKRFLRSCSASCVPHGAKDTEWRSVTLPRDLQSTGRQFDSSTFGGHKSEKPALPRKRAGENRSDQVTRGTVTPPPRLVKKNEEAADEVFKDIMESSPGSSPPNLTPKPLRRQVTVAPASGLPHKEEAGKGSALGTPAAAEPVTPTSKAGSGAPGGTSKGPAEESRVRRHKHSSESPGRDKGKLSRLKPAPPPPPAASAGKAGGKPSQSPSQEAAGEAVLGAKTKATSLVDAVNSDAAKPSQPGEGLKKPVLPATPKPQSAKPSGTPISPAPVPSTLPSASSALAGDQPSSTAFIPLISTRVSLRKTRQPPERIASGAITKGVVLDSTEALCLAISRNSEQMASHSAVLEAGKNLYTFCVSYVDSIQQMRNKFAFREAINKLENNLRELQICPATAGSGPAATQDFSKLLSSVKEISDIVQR
Sequence of Proto-oncogene tyrosine-protein kinase Src (P12931 2-536 limits assumed): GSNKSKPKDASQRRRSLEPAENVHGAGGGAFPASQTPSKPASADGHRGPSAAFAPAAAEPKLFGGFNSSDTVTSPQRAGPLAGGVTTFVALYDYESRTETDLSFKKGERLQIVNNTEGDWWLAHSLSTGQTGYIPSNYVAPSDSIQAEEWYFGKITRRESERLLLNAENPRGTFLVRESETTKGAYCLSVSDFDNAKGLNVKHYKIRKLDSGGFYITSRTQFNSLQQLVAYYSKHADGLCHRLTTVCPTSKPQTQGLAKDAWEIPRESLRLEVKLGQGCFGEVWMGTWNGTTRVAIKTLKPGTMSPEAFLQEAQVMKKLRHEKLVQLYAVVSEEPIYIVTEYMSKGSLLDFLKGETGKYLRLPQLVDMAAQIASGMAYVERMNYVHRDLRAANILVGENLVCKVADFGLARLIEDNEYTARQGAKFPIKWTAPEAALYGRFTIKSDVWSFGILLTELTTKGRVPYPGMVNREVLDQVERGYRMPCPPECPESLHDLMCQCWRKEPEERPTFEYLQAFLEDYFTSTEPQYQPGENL

As usually defined, the inhibition is the change of the read-out against control, counted positive when it falls. With `Nc1n[nH]c2cc(-c3ccccn3)[nH]c(=O)c12`, the inhibition in data set [1] was 33%; in data set [2] it was 40%; in data set [3], 63%; in data set [4] it was 42%; in data set [5], 17%; in data set [6] it was 35%.
The solubility is the dissolved amount per volume that the medium holds. In data set [7], `CC(=O)Nc1nn(C)c2cc(-c3ccccc3)[nH]c(=O)c12` yielded a solubility of 79 µg/mL (≈ 280 µM). Further, the inhibition in data set [1] is 9%; in data set [2] it was 10%; in data set [3], 12%; in data set [4], -2%; in data set [5], 5%; in data set [6], 3%.
On to `Cn1nc2c3c(nc(-c4ccccc4)cc31)NCC(=O)N2`, for which the inhibition in data set [1] was found to be 17%; in data set [2], 4%; in data set [3] it was 22%; in data set [4], 0%; in data set [5], 6%; in data set [6] it was 0%.
As to `Cn1nc(N)c2c(=O)[nH]c(-c3ccccn3)cc21`, the inhibition was 17% in data set [1]; 27% in data set [2]; 18% in data set [3]; 5% in data set [4]; 1% in data set [5]; -4% in data set [6].
Take `COc1ccc(-c2cc3nn(-c4ccccc4)c(N)c3c(=O)[nH]2)cc1`: the inhibition was 28% in data set [1]; 89% in data set [2]; 89% in data set [3]; -6% in data set [4]; 38% in data set [5]; 6% in data set [6].
For the molecule `Cc1nc(N)c2c(=O)[nH]c(C)cc2n1`, the inhibition in data set [1] turned out to be 6%; in data set [2], 18%; in data set [3] it was 9%; in data set [4], 2%; in data set [5] it was 2%; in data set [6], 0%.
As for `COCCNc1nc(-c2ccccc2)cc2c1c(N)nn2C`, the inhibition is 1% in data set [1]; -7% in data set [2]; 3% in data set [3]; -3% in data set [4]; 2% in data set [5]; 0% in data set [6].
Take `Nc1n[nH]c2c3c([nH]c(=O)c12)CCCC3`: the inhibition is -7% in data set [1]; 0% in data set [2]; 6% in data set [3]; 2% in data set [4]; -4% in data set [5]; 1% in data set [6].
On to `Cc1cc2c(c(NS(C)(=O)=O)nn2C)c(=O)[nH]1`, for which the inhibition in data set [1] was 8%; in data set [2] it was -2%; in data set [3], -2%; in data set [4], -2%; in data set [5], 0%; in data set [6], 4%.
Turning to `COc1cccc(-c2cc3[nH]nc(N)c3c(=O)[nH]2)c1`, the inhibition was determined as 17% in data set [1]; 44% in data set [2]; 62% in data set [3]; 48% in data set [4]; 10% in data set [5]; 49% in data set [6].
Consider `Nc1n[nH]c2cc(-c3ccncc3)[nH]c(=O)c12`, for which the inhibition in data set [1] is 29%; in data set [2], 28%; in data set [3], 46%; in data set [4], 55%; in data set [5], 1%; in data set [6] it was 29%.
As to `Cc1cc2nc(N)nc(N)c2c(=O)[nH]1`, the inhibition in data set [1] is 8%; in data set [2], 19%; in data set [3], 12%; in data set [4], -1%; in data set [5], -1%; in data set [6] it was 6%.
Take `Cc1cc2c(c(N)nn2C)c(N2CC[C@H](O)C2)n1`: the inhibition in data set [1] is 8%; in data set [2] it was -4%; in data set [3], 3%; in data set [4], 4%; in data set [5] it was 0%; in data set [6], 4%.
With `COc1ccccc1-c1cc2nn(-c3ccccc3)c(N)c2c(=O)[nH]1`, the inhibition in data set [1] amounted to 20%; in data set [2], 86%; in data set [3], 87%; in data set [4] it was 6%; in data set [5], 68%; in data set [6] it was 7%.
For the molecule `CN1CCN(c2ccc(-c3cc4nn(-c5ccccc5)c(N)c4c(=O)[nH]3)cc2)CC1`, the inhibition in data set [1] was found to be 15%; in data set [2], 99%; in data set [3], 99%; in data set [4] it was 2%; in data set [5] it was 85%; in data set [6], 12%.
On to `COc1cccc(-c2cc3c(c(N)nn3C)c(=O)[nH]2)c1`, for which the inhibition in data set [1] was 25%; in data set [2], 21%; in data set [3], 30%; in data set [4] it was 7%; in data set [5], 2%; in data set [6], 2%.
`Nc1n[nH]c2cc(-c3ccc(N4CCOCC4)cc3)[nH]c(=O)c12`: the inhibition is 15% in data set [1]; 61% in data set [2]; 74% in data set [3]; 88% in data set [4]; 6% in data set [5]; 39% in data set [6].
As to `COc1ccc(S(=O)(=O)Nc2nn(C)c3cc(C)[nH]c(=O)c23)c(OC)c1`, the inhibition in data set [1] was 14%; in data set [2], 3%; in data set [3], 2%; in data set [4] it was 3%; in data set [5], -4%; in data set [6] it was 3%.
`COc1ccc(-c2cc3c(c(N)nn3C)c(=O)[nH]2)cc1`: the inhibition came to 36% in data set [1]; 53% in data set [2]; 62% in data set [3]; 8% in data set [4]; 5% in data set [5]; 9% in data set [6].
With `CC(=O)Nc1nn(C)c2cc(-c3ccc(N4CCN(C)CC4)cc3)[nH]c(=O)c12`, the inhibition in data set [1] turned out to be 13%; in data set [2] it was 20%; in data set [3] it was 20%; in data set [4] it was 3%; in data set [5], 3%; in data set [6], 0%.
Consider `Nc1c2c(=O)[nH]c(-c3ccccc3)cc2nn1-c1ccccn1`, for which the inhibition was 16% in data set [1]; 33% in data set [2]; 37% in data set [3]; -3% in data set [4]; 7% in data set [5]; -4% in data set [6].
On to `COc1ccc(-c2c(C)[nH]c(=O)c3c(N)nn(C)c23)cc1`, for which the inhibition in data set [1] was 21%; in data set [2], 23%; in data set [3], 15%; in data set [4] it was 10%; in data set [5], -1%; in data set [6], 13%.
For `CC(C)(C)c1cc2nn(-c3ccccc3)c(N)c2c(=O)[nH]1`, the inhibition in data set [1] is 15%; in data set [2], 13%; in data set [3] it was 7%; in data set [4], 1%; in data set [5], 85%; in data set [6], -1%.
`CN1CCN(c2ccc(-c3cc4[nH]nc(N)c4c(=O)[nH]3)cc2)CC1`: the inhibition in data set [1] came out at 15%; in data set [2], 86%; in data set [3], 85%; in data set [4], 98%; in data set [5], 7%; in data set [6] it was 83%.
Regarding `COc1ccc(-c2cc3[nH]nc(N)c3c(=O)[nH]2)cc1`, the inhibition worked out at 28% in data set [1]; 55% in data set [2]; 59% in data set [3]; 82% in data set [4]; 0% in data set [5]; 62% in data set [6].
Take `COCCNc1nc(C)cc2c1c(N)nn2C`: the inhibition in data set [1] was 4%; in data set [2], -8%; in data set [3] it was 2%; in data set [4] it was 19%; in data set [5] it was 1%; in data set [6] it was 0%.
Consider `Nc1n[nH]c2cc(-c3cccnc3)[nH]c(=O)c12`, for which the inhibition in data set [1] came to 26%; in data set [2] it was 37%; in data set [3] it was 46%; in data set [4] it was 35%; in data set [5] it was 3%; in data set [6], 36%.
